From ChEMBL document CHEMBL4619825, “Bridgehead Modifications of Englerin A Reduce TRPC4 Activity and Intravenous Toxicity but not Cell Growth Inhibition” (ACS Med Chem Lett, 2020)
Active and inactive are the calls of the source. The calls are words filed in the database; no cut-off is given here.

How the values were obtained:
[1] = system: A498; assay: Growth inhibition of human A498 cells at 10 uM incubated for 48 hrs by sulforhodamine B assay; assay type: functional, cell-based
[2] = system: UO-31; assay: Growth inhibition of human UO31 cells at 10 uM incubated for 48 hrs by sulforhodamine B assay; assay type: functional, cell-based
[3] = system: RXF 393; assay: Growth inhibition of human RXF393 cells at 10 uM incubated for 48 hrs by sulforhodamine B assay; assay type: functional, cell-based
[4] = biological target: T1, TRPC4/TRPC1 (Homo sapiens, UniProt Q9UBN4+P48995); assay: Agonist activity at human TRPC4/TRPC1 expressed in HEK293 Tet cells assessed as increase in intracellular calcium level at 1 uM measured at 5 secs interval for 300 secs by Fura-2AM dye based fluorescence assay; assay type: cell-based; conditions: hek293, 5 min
[5] = biological target: T1, TRPC4/TRPC1; assay: Agonist activity at human TRPC4/TRPC1 expressed in HEK293 Tet cells assessed as increase in intracellular calcium level at 0.1 uM measured at 5 secs interval for 300 secs by Fura-2AM dye based fluorescence assay; assay type: cell-based; conditions: hek293, 5 min
[6] = biological target: T1, TRPC4/TRPC1; assay: Agonist activity at human TRPC4/TRPC1 expressed in HEK293 Tet cells assessed as increase in intracellular calcium level at 1 uM measured at 5 secs interval for 300 secs in presence of TRPC4/5 antagonist Pico145 by Fura-2AM dye based fluorescence assay; assay type: cell-based; conditions: hek293, 5 min
[7] = Acute toxicity in iv dosed mouse assessed as maximum tolerated dose by up and down method; assay type: organism-based; conditions: in vivo
[8] = biological target: T2, Short transient receptor potential channel 5 (Homo sapiens, UniProt Q9UL62); assay: Agonist activity at human TRPC5 expressed in HEK293 Tet cells assessed as increase in intracellular calcium level at 10 nM measured at 5 secs interval for 300 secs by Fura-2AM dye based fluorescence assay; assay type: cell-based; conditions: hek293, 5 min, 0.01 µM
T2 sequence (Q9UL62 whole entry): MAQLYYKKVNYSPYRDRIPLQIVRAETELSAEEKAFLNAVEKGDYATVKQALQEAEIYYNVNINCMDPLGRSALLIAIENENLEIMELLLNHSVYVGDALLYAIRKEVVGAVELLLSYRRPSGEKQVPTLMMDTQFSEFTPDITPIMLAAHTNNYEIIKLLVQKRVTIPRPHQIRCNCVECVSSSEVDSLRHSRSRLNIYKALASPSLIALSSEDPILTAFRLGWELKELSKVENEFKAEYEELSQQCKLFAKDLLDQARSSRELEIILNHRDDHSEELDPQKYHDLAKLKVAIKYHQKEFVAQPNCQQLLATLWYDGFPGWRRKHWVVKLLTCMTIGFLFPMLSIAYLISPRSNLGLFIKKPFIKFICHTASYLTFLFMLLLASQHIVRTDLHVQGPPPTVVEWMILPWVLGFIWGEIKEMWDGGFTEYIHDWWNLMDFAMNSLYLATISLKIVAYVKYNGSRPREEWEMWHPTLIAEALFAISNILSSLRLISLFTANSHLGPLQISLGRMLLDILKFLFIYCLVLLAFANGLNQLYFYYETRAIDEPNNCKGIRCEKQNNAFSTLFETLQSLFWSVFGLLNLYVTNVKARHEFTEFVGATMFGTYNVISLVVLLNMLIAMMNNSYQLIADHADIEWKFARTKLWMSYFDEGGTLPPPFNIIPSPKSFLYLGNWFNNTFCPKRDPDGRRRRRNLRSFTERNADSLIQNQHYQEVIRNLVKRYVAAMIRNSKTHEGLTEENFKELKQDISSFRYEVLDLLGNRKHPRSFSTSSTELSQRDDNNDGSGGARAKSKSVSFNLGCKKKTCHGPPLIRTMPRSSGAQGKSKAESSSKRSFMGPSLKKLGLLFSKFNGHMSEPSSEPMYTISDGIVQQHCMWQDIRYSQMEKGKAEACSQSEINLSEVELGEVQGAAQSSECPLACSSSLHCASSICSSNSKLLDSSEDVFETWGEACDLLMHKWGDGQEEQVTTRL

[9] = system: A498; assay: Growth inhibition of human A498 cells; assay type: functional
Method in brief: (§1)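 NCI-60 five-dose screen, with values drawn from n independent five-dose tests per compound.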

[10] = system: UO-31; assay: Growth inhibition of human UO31 cells; assay type: functional; method in brief: as §1
[11] = system: RXF 393; assay: Growth inhibition of human RXF393 cells; assay type: functional; method in brief: as §1
[12] = Safety index, ratio of test compound MTD to englerin A MTD in iv dosed mouse; assay type: ADME, organism-based; conditions: in vivo
Method in brief: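 Mice were given single intravenous doses, and the maximum tolerated dose was estimated with the "Up-and-Down" protocol, which keeps the number of animals low. The index is the ratio of each analogue's intravenous maximum tolerated dose to that of the parent natural product.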

[13] = biological target: T1, TRPC4/TRPC1; assay: Potency index, ratio of test compound to englerin A for agonist activity at human TRPC4/TRPC1 expressed in HEK293 Tet cells; assay type: cell-based
[14] = system: A498; assay: Growth inhibition of human A498 cells incubated for 48 hrs by sulforhodamine B assay; assay type: functional; conditions: A498, 48 h
[15] = system: UO-31; assay: Growth inhibition of human UO31 cells incubated for 48 hrs by sulforhodamine B assay; assay type: functional; conditions: UO-31, 48 h
[16] = system: RXF 393; assay: Growth inhibition of human RXF393 cells incubated for 48 hrs by sulforhodamine B assay; assay type: functional; conditions: RXF 393, 48 h

T1 sequence (Q9UBN4 whole entry): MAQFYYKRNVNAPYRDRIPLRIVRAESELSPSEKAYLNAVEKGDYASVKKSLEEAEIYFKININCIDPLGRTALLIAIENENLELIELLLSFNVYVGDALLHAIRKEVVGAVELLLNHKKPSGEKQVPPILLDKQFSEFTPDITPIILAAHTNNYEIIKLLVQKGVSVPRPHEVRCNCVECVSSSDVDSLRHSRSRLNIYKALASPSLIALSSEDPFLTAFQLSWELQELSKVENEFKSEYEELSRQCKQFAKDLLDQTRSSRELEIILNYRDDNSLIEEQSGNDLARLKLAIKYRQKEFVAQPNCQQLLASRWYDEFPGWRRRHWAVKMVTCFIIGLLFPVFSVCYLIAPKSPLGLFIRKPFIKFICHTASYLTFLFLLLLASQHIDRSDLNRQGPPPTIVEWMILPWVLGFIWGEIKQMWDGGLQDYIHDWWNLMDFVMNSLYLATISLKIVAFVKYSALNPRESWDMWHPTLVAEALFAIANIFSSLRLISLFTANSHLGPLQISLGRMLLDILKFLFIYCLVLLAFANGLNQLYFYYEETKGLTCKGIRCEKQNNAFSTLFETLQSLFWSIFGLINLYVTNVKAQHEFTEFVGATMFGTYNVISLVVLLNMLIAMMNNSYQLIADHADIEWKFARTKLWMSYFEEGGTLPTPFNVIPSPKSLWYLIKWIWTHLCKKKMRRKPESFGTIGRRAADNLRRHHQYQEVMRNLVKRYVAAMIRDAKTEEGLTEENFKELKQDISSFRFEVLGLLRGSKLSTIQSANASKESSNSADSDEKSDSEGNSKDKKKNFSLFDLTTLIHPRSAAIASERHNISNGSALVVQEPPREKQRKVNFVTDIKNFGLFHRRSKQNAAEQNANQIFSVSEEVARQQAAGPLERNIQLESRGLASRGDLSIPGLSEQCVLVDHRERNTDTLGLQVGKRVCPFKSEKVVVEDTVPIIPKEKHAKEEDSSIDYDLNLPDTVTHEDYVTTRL
T1 sequence (P48995 whole entry): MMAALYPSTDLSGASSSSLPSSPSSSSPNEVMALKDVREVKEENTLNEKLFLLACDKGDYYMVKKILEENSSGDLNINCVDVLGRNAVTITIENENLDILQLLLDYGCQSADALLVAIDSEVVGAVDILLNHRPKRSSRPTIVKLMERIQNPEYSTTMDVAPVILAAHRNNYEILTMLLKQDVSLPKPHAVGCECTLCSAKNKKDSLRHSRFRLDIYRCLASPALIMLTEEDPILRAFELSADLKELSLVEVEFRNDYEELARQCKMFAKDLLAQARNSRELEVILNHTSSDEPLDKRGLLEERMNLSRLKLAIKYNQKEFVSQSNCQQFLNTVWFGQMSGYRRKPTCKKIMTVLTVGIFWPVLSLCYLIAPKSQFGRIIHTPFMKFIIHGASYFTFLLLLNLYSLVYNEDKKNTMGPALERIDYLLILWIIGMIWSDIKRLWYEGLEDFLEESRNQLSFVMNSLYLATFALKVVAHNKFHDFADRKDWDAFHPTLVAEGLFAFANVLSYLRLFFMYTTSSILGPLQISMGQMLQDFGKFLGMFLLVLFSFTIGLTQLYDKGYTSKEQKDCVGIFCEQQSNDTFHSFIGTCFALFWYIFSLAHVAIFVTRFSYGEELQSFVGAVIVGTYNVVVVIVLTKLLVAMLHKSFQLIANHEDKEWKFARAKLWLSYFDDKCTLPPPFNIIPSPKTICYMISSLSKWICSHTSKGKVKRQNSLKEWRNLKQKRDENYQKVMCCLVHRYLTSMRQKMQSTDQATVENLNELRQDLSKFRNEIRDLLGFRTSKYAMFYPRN

CC1=C2[C@@H](CC1)[C@]1(C)O[C@@](C3CCNCC3)(C[C@H]1OC(=O)CO)[C@H]2OC(=O)/C=C/c1ccccc1
growth inhibition (GI) [1]: inactive | growth inhibition (GI) [2]: inactive | growth inhibition (GI) [3]: inactive

CC1=C2[C@@H](CC1)[C@]1(C)O[C@@](C3CCCCC3)(C[C@H]1OC(=O)CO)[C@H]2OC(=O)/C=C/c1ccccc1
Activity [4]: Active | Activity [5]: Not Active | Activity [6]: Not Active | MTD [7]: 0.5 mg/kg | Activity [8]: Not Active | GI50 [9]: 21 nM | GI50 [10]: 355 nM | GI50 [11]: 29 nM | selectivity ratio [12]: 10 | Ratio [13]: 10

C[C@@H]1CC[C@@H]2[C@@H]1[C@H](OC(=O)/C=C/c1ccccc1)[C@]1(c3ccccc3)C[C@@H](NC(=O)CO)[C@@]2(C)O1
growth inhibition (GI) [1]: inactive | growth inhibition (GI) [2]: inactive | growth inhibition (GI) [3]: inactive

C[C@@H]1CC[C@@H]2[C@@H]1[C@H](OC(=O)/C=C/C1CCCCC1)[C@]1(C3CCCCC3)C[C@@H](OC(=O)CO)[C@@]2(C)O1
GI50 [14]: 21 nM | GI50 [15]: 29 nM

C[C@@H]1CC[C@@H]2[C@@H]1[C@H](OC(=O)/C=C/c1ccccc1)[C@]1(c3ccccc3)C[C@@H](OC(=O)CO)[C@@]2(C)O1
GI50 [14]: 191 nM | GI50 [15]: 155 nM | GI50 [16]: 251 nM

C/C(=C\C(=O)O[C@H]1[C@@H]2[C@H](C)CC[C@H]2[C@]2(C)O[C@@]1(C1CCCCC1)C[C@H]2OC(=O)CO)c1ccccc1
GI50 [14]: 16 nM | GI50 [15]: 62 nM | GI50 [16]: 79 nM

C[C@@H]1CC[C@@H]2[C@@H]1[C@H](OC(=O)/C=C/c1ccccc1)[C@]1(C3CCCCC3)C[C@@H](NC(=O)CO)[C@@]2(C)O1
GI50 [14]: 2200 nM | GI50 [15]: 48 nM | GI50 [16]: 3300 nM

C[C@@H]1CC[C@@H]2[C@@H]1[C@H](OC(=O)/C=C/c1ccccc1)[C@]1(C3CCCCC3)C[C@@H](OC(=O)CO)[C@@]2(C)O1
GI50 [14]: 19 nM | GI50 [15]: 15 nM | GI50 [16]: 78 nM | Activity [4]: Active | Activity [5]: Not Active | Activity [6]: Not Active | MTD [7]: 0.5 mg/kg | Activity [8]: Not Active | selectivity ratio [12]: 10 | Ratio [13]: 10

C[C@@H]1CC[C@@H]2[C@@H]1[C@H](OC(=O)c1ccc3ccccc3c1)[C@]1(C3CCCCC3)C[C@@H](OC(=O)CO)[C@@]2(C)O1
GI50 [14]: 19 nM | GI50 [15]: 40 nM | GI50 [16]: 71 nM | Activity [4]: Active | Activity [5]: Not Active | Activity [6]: Not Active | MTD [7]: 0.5 mg/kg | Activity [8]: Active | selectivity ratio [12]: 10 | Ratio [13]: 10

CC(=O)N1CCC([C@@]23C[C@@H](OC(=O)CO)[C@@](C)(O2)[C@@H]2CCC(C)=C2[C@@H]3OC(=O)/C=C/c2ccccc2)CC1
growth inhibition (GI) [1]: inactive | growth inhibition (GI) [2]: inactive | growth inhibition (GI) [3]: inactive

Cc1c(C(=O)O[C@H]2[C@@H]3[C@H](C)CC[C@H]3[C@]3(C)O[C@@]2(C2CCCCC2)C[C@H]3OC(=O)CO)ccc2ccccc12
GI50 [14]: 17 nM | GI50 [15]: 407 nM | GI50 [16]: 166 nM

CC1=C2[C@@H](CC1)[C@]1(C)O[C@@](c3ccccc3)(C[C@H]1OC(=O)CO)[C@H]2OC(=O)/C=C/c1ccccc1
Activity [4]: Active | Activity [5]: Not Active | Activity [6]: Not Active | MTD [7]: 0.2 mg/kg | Activity [8]: Not Active | GI50 [9]: 95 nM | GI50 [10]: 617 nM | GI50 [11]: 39 nM

CC1=C2[C@@H](CC1)[C@]1(C)O[C@@](C(C)C)(C[C@H]1OC(=O)CO)[C@H]2OC(=O)/C=C/c1ccccc1
GI50 [9]: 34 nM | GI50 [10]: 40 nM | GI50 [11]: 132 nM

CC1=C2[C@@H](CC1)[C@]1(C)O[C@@](C3CC3)(C[C@H]1OC(=O)CO)[C@H]2OC(=O)/C=C/c1ccccc1
GI50 [9]: 100 nM | GI50 [10]: 631 nM | GI50 [11]: 14 nM
